# Square brackets hold non-standard residues; d marks the D form. Peptide text beside a SMILES is read from it. * marks the point of attachment. ξ: configuration not given here. Butanoyl(4-(4-HOPh)) = O=C(CCCc1ccc(O)cc1)*; ξαMeY = CC(N)(Cc1ccc(O)cc1)C(=O)O
# Tested on: not listed separately
# Assay: Average max percent decrease in RVR (renal vascular resistance) was determined.
# Details: not given
# In short: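 Secondary protocol in anesthetized dogs. Drug given as iv infusion at progressively increasing rates, each dose level for 5 min. The maximum effect is taken as the largest percent decrease in renal vascular resistance (RVR) reached with the compound. RVR is calculated as mean arterial blood pressure / mean renal blood flow.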
row,Compound,Decrease [%]
1,CC(Cc1ccc(O)cc1)(NC(=O)[C@@H]1CCCN1C(=O)CCCc1ccc(O)cc1)C(=O)NCC(=O)N1CCC[C@H]1C(=O)O (some centres undefined) ({Butanoyl(4-(4-HOPh))}-P[ξαMeY]GP-OH),13
2,CC(Cc1ccccc1)(NC(=O)[C@@H]1CCCN1C(=O)CC12CC3CC(CC(C3)C1)C2)C(=O)N[C@@H](CCCN=C(N)N)C(=O)O (some centres undefined),19

# Tested on: Canis familiaris
# Assay: Compound was evaluated for renal vasodilator activity and represented as ED15 (intravenous administration)
# Type: functional
# Details: Canis lupus familiaris
# In short: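 Secondary protocol in anesthetized dogs with iv infusion at progressively increasing rates, each level infused 5 min. Potency is the cumulative dose (µg/kg) that lowered renal vascular resistance (MABP / mean RBF) by 15%. Minimum change needed for significance (p = 0.95) is 16% for RVR.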
row,Compound,ED15 [mg/kg]
1,CC(Cc1ccccc1)(NC(=O)[C@@H]1CCCN1C(=O)CC12CC3CC(CC(C3)C1)C2)C(=O)N[C@@H](CCCN=C(N)N)C(=O)O (some centres undefined),0.072

# Tested on: Canis familiaris
# Assay: Renal vasodilator activity in anesthetized dogs and percent change in mean arterial blood pressure (MABP) was determined at 3 ug/Kg/min
# Type: functional, Canis lupus familiaris
# Details: not given
# In short: (§1)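 Primary screen in anesthetized dogs (7-17 kg). Drug infused separately at 3, 30 and 300 µg/(kg min), each infusion lasting 5 min, at about 15-min intervals. Read-outs are renal blood flow, mean arterial blood pressure, heart rate, and RVR (MABP / mean RBF), as percent change. Significance thresholds are defined per number of dogs; n = 1-3 dogs.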
row,Compound,Change [%]
1,CC(Cc1ccccc1)(NC(=O)[C@@H]1CCCN1C(=O)CC12CC3CC(CC(C3)C1)C2)C(=O)N[C@@H](CCCN=C(N)N)C(=O)O (some centres undefined),-0.5

# Tested on: Canis familiaris
# Assay: In vivo percent change in renal blood flow at 30 ug/Kg/min.
# Type: functional, Canis lupus familiaris, Kidney
# Details: not given
# In short: as §1
row,Compound,Change [%]
1,CC(Cc1ccc(O)cc1)(NC(=O)[C@@H]1CCCN1C(=O)CCCc1ccc(O)cc1)C(=O)NCC(=O)N1CCC[C@H]1C(=O)O (some centres undefined) ({Butanoyl(4-(4-HOPh))}-P[ξαMeY]GP-OH),0.5

# Tested on: Canis familiaris
# Assay: Renal vasodilator activity in anesthetized dogs and percent change in renal vascular resistance (RVR) was determined at 30 ug/Kg/min
# Type: functional, Canis lupus familiaris
# Details: not given
# In short: as §1
row,Compound,Change [%]
1,CC(Cc1ccc(O)cc1)(NC(=O)[C@@H]1CCCN1C(=O)CCCc1ccc(O)cc1)C(=O)NCC(=O)N1CCC[C@H]1C(=O)O (some centres undefined) ({Butanoyl(4-(4-HOPh))}-P[ξαMeY]GP-OH),-0.5

# Tested on: Canis familiaris
# Assay: In vivo percent change in canine heart rate at 3 ug/Kg/min.
# Type: functional, Canis lupus familiaris
# Details: not given
# In short: as §1
row,Compound,Change [%]
1,CC(Cc1ccc(O)cc1)(NC(=O)[C@@H]1CCCN1C(=O)CCCc1ccc(O)cc1)C(=O)NCC(=O)N1CCC[C@H]1C(=O)O (some centres undefined) ({Butanoyl(4-(4-HOPh))}-P[ξαMeY]GP-OH),-7
2,CC(Cc1ccccc1)(NC(=O)[C@@H]1CCCN1C(=O)CC12CC3CC(CC(C3)C1)C2)C(=O)N[C@@H](CCCN=C(N)N)C(=O)O (some centres undefined),3.5

# Tested on: Canis familiaris
# Assay: In vivo percent change in canine heart rate at 30 ug/Kg/min.
# Type: functional, Canis lupus familiaris
# Details: not given
# In short: as §1
row,Compound,Change [%]
1,CC(Cc1ccc(O)cc1)(NC(=O)[C@@H]1CCCN1C(=O)CCCc1ccc(O)cc1)C(=O)NCC(=O)N1CCC[C@H]1C(=O)O (some centres undefined) ({Butanoyl(4-(4-HOPh))}-P[ξαMeY]GP-OH),0
2,CC(Cc1ccccc1)(NC(=O)[C@@H]1CCCN1C(=O)CC12CC3CC(CC(C3)C1)C2)C(=O)N[C@@H](CCCN=C(N)N)C(=O)O (some centres undefined),0.5

# Tested on: Canis familiaris
# Assay: In vivo percent change in canine heart rate at 300 ug/Kg/min.
# Type: functional, Canis lupus familiaris
# Details: not given
# In short: as §1
row,Compound,Change [%]
1,CC(Cc1ccc(O)cc1)(NC(=O)[C@@H]1CCCN1C(=O)CCCc1ccc(O)cc1)C(=O)NCC(=O)N1CCC[C@H]1C(=O)O (some centres undefined) ({Butanoyl(4-(4-HOPh))}-P[ξαMeY]GP-OH),-1.5
2,CC(Cc1ccccc1)(NC(=O)[C@@H]1CCCN1C(=O)CC12CC3CC(CC(C3)C1)C2)C(=O)N[C@@H](CCCN=C(N)N)C(=O)O (some centres undefined),2

# Tested on: Canis familiaris
# Assay: In vivo percent change in canine mean arterial blood pressure (MABP) at 3 ug/Kg/min.
# Type: functional, Canis lupus familiaris
# Details: not given
# In short: as §1
row,Compound,Change [%]
1,CC(Cc1ccc(O)cc1)(NC(=O)[C@@H]1CCCN1C(=O)CCCc1ccc(O)cc1)C(=O)NCC(=O)N1CCC[C@H]1C(=O)O (some centres undefined) ({Butanoyl(4-(4-HOPh))}-P[ξαMeY]GP-OH),-2

# Tested on: Canis familiaris
# Assay: In vivo percent change in canine mean arterial blood pressure (MABP) at 30 ug/Kg/min.
# Type: functional, Canis lupus familiaris
# Details: not given
# In short: as §1
row,Compound,Change [%]
1,CC(Cc1ccc(O)cc1)(NC(=O)[C@@H]1CCCN1C(=O)CCCc1ccc(O)cc1)C(=O)NCC(=O)N1CCC[C@H]1C(=O)O (some centres undefined) ({Butanoyl(4-(4-HOPh))}-P[ξαMeY]GP-OH),1
2,CC(Cc1ccccc1)(NC(=O)[C@@H]1CCCN1C(=O)CC12CC3CC(CC(C3)C1)C2)C(=O)N[C@@H](CCCN=C(N)N)C(=O)O (some centres undefined),1

# Tested on: Canis familiaris
# Assay: In vivo percent change in canine mean arterial blood pressure (MABP) at 300 ug/Kg/min.
# Type: functional, Canis lupus familiaris
# Details: not given
# In short: as §1
row,Compound,Change [%]
1,CC(Cc1ccc(O)cc1)(NC(=O)[C@@H]1CCCN1C(=O)CCCc1ccc(O)cc1)C(=O)NCC(=O)N1CCC[C@H]1C(=O)O (some centres undefined) ({Butanoyl(4-(4-HOPh))}-P[ξαMeY]GP-OH),3
2,CC(Cc1ccccc1)(NC(=O)[C@@H]1CCCN1C(=O)CC12CC3CC(CC(C3)C1)C2)C(=O)N[C@@H](CCCN=C(N)N)C(=O)O (some centres undefined),3

# Tested on: Canis familiaris
# Assay: In vivo percent change in canine renal blood flow (RBF) at 3 ug/Kg/min.
# Type: functional, Canis lupus familiaris, Kidney
# Details: not given
# In short: as §1
row,Compound,Change [%]
1,CC(Cc1ccc(O)cc1)(NC(=O)[C@@H]1CCCN1C(=O)CCCc1ccc(O)cc1)C(=O)NCC(=O)N1CCC[C@H]1C(=O)O (some centres undefined) ({Butanoyl(4-(4-HOPh))}-P[ξαMeY]GP-OH),4
2,CC(Cc1ccccc1)(NC(=O)[C@@H]1CCCN1C(=O)CC12CC3CC(CC(C3)C1)C2)C(=O)N[C@@H](CCCN=C(N)N)C(=O)O (some centres undefined),13

# Tested on: Canis familiaris
# Assay: In vivo percent change in canine renal blood flow (RBF) at 30 ug/Kg/min.
# Type: functional, Canis lupus familiaris, Kidney
# Details: not given
# In short: as §1
row,Compound,Change [%]
1,CC(Cc1ccccc1)(NC(=O)[C@@H]1CCCN1C(=O)CC12CC3CC(CC(C3)C1)C2)C(=O)N[C@@H](CCCN=C(N)N)C(=O)O (some centres undefined),0.5

# Tested on: Canis familiaris
# Assay: In vivo percent change in canine renal blood flow (RBF) at 300 ug/Kg/min.
# Type: functional, Canis lupus familiaris, Kidney
# Details: not given
# In short: as §1
row,Compound,Change [%]
1,CC(Cc1ccc(O)cc1)(NC(=O)[C@@H]1CCCN1C(=O)CCCc1ccc(O)cc1)C(=O)NCC(=O)N1CCC[C@H]1C(=O)O (some centres undefined) ({Butanoyl(4-(4-HOPh))}-P[ξαMeY]GP-OH),9
2,CC(Cc1ccccc1)(NC(=O)[C@@H]1CCCN1C(=O)CC12CC3CC(CC(C3)C1)C2)C(=O)N[C@@H](CCCN=C(N)N)C(=O)O (some centres undefined),-14

# Tested on: Canis familiaris
# Assay: In vivo percent change in canine renal vascular resistance (RVR) at 3 ug/Kg/min.
# Type: functional, Canis lupus familiaris
# Details: not given
# In short: as §1
row,Compound,Change [%]
1,CC(Cc1ccc(O)cc1)(NC(=O)[C@@H]1CCCN1C(=O)CCCc1ccc(O)cc1)C(=O)NCC(=O)N1CCC[C@H]1C(=O)O (some centres undefined) ({Butanoyl(4-(4-HOPh))}-P[ξαMeY]GP-OH),-6
2,CC(Cc1ccccc1)(NC(=O)[C@@H]1CCCN1C(=O)CC12CC3CC(CC(C3)C1)C2)C(=O)N[C@@H](CCCN=C(N)N)C(=O)O (some centres undefined),-11.5

# Tested on: Canis familiaris
# Assay: In vivo percent change in canine renal vascular resistance (RVR) at 30 ug/Kg/min.
# Type: functional, Canis lupus familiaris
# Details: not given
# In short: as §1
row,Compound,Change [%]
1,CC(Cc1ccccc1)(NC(=O)[C@@H]1CCCN1C(=O)CC12CC3CC(CC(C3)C1)C2)C(=O)N[C@@H](CCCN=C(N)N)C(=O)O (some centres undefined),-0.5

# Tested on: Canis familiaris
# Assay: In vivo percent change in canine renal vascular resistance (RVR) at 300 ug/Kg/min.
# Type: functional, Canis lupus familiaris
# Details: not given
# In short: as §1
row,Compound,Change [%]
1,CC(Cc1ccc(O)cc1)(NC(=O)[C@@H]1CCCN1C(=O)CCCc1ccc(O)cc1)C(=O)NCC(=O)N1CCC[C@H]1C(=O)O (some centres undefined) ({Butanoyl(4-(4-HOPh))}-P[ξαMeY]GP-OH),-5.9
2,CC(Cc1ccccc1)(NC(=O)[C@@H]1CCCN1C(=O)CC12CC3CC(CC(C3)C1)C2)C(=O)N[C@@H](CCCN=C(N)N)C(=O)O (some centres undefined),21.5

# Tested on: not listed separately
# Assay: Ratio of ED20 of MABP (mean arterial blood pressure) to the ED15 of RVR ( renal vascular resistance).
# Type: functional
# Details: not given
# In short: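 Anesthetized dogs in the secondary cumulative-infusion protocol, each dose level 5 min. Selectivity ratio is the dose giving a 20% change in mean arterial blood pressure divided by the cumulative dose lowering renal vascular resistance 15% (RVR ED15).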
row,Compound,Ratio
1,CC(Cc1ccccc1)(NC(=O)[C@@H]1CCCN1C(=O)CC12CC3CC(CC(C3)C1)C2)C(=O)N[C@@H](CCCN=C(N)N)C(=O)O (some centres undefined),>84

# Tested on: not listed separately
# Assay: Ratio of ED30 of iliac vascular resistant (IVR) to the ED15 of RVR (renal vascular resistance)
# Type: functional
# Details: not given
# In short: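 Anesthetized dogs in the secondary cumulative-infusion protocol, each dose level 5 min. Selectivity ratio is the dose giving a 30% change in iliac vascular resistance divided by the RVR ED15, the cumulative dose decreasing renal vascular resistance by 15%.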
row,Compound,Ratio
1,CC(Cc1ccccc1)(NC(=O)[C@@H]1CCCN1C(=O)CC12CC3CC(CC(C3)C1)C2)C(=O)N[C@@H](CCCN=C(N)N)C(=O)O (some centres undefined),0
